pIC50: −log10 of the molar value. Calls of active or inactive are those of the source. The rule behind the calls is not given here.
Key:
[1] = biological target: Receptor tyrosine-protein kinase erbB-2 (Homo sapiens, UniProt P04626); experiment: Inhibition of human recombinant HER2 expressed in insect Sf9 cells
[2] = biological target: Epidermal growth factor receptor (Homo sapiens, UniProt P00533); experiment: Inhibition of human recombinant EGFR expressed in insect Sf9 cells
[3] = test system: NCI-N87; experiment: Antiproliferative activity against human N87 cells
[4] = test system: HT-29; experiment: Antiproliferative activity against human HT29 cells; type: functional, cell-based
Outline: (§1)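 HT29 (colon carcinoma) and A2780 (ovarian carcinoma) lines, stated not to rely on EGFR or HER2 signalling, serve as counter-screen lines; proliferation IC50 reported.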

[5] = test system: A2780; experiment: Antiproliferative activity against human A2780 cells; type: functional, cell-based; outline: as §1
[6] = test system: Liver; experiment: Metabolic stability in mouse liver microsomes at 3 uM after 10 mins in presence of NADPH; type: ADME, Microsome
Outline: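 Mouse liver microsomes with NADPH; compound at 3 µM, incubated 10 min; metabolic rate expressed as nmol/min/mg protein.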

[7] = AUC (0 to 4 hrs) in BALB/c mouse at 50 mg/kg, po after 4 hrs; type: ADME, organism-based; set-up: time < 4 hr, dose 50 mg/kg, route oral; conditions: plasma
[8] = Drug level in BALB/c mouse plasma at 50 mg/kg, po after 4 hrs; type: ADME, organism-based; set-up: dose 50 mg/kg, route oral
Outline: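 Single oral 50 mg/kg dose in Tween 80/PEG400/water (10/40/50, v/v/v) to three male Balb/C mice; plasma concentration at 4 h averaged, AUC0–4h also derived.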

[9] = Antitumor activity against human GEO cells xenografted in athymic mouse at 135 mg/kg, sc BID after 14 days; type: functional; conditions: 336 h, route subcutaneous
[10] = test system: NCI-N87; experiment: Antitumor activity against human N87 cells xenografted in athymic mouse at 180 mg/kg, po QD after 21 days; conditions: 504 h; for minimal effective dose at 180 mg/kg: read-out: MED
[11] = test system: GEO; experiment: Antitumor activity against human GEO cells xenografted in athymic mouse at 180 mg/kg, sc QD after 10 days; type: functional, organism-based; set-up: dose 180 mg/kg
[12] = test system: NCI-N87; experiment: Antitumor activity against human N87 cells xenografted in athymic mouse at 240 mg/kg, sc QD after 21 days; type: functional; conditions: 504 h
[13] = Inhibition of PKA; set-up: species or system Homo sapiens
Outline: (§2)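 Kinase panel IC50s, each reported as the mean of at least three determinations.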

[14] = test system: HT29; experiment: Antiproliferative activity against human HT29 cells
[15] = Antitumor activity against human GEO cells xenografted in athymic mouse at 240 mg/kg, […] after 10 days; type: functional; conditions: sc, 240 h
Outline: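 Established subcutaneous GEO human colon carcinoma xenografts in athymic mice. Compound given orally once daily for 10 days (QD × 10) in Tween 80–PEG400–water (10/40/50).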

[16] = biological target: Hepatocyte growth factor receptor (Homo sapiens, UniProt P08581); experiment: Inhibition of Met
Outline: (§3)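 Selectivity-panel kinase assays against each named kinase. IC50 reported as the mean of at least three determinations.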

[17] = biological target: Tyrosine-protein kinase Lck (Homo sapiens, UniProt P06239); experiment: Inhibition of LCK
[18] = biological target: Vascular endothelial growth factor receptor 2 (Homo sapiens, UniProt P35968); experiment: Inhibition of VEGFR2; outline: as §3
[19] = biological target: CDK2/Cyclin E1 (Homo sapiens, UniProt P24941); experiment: Inhibition of CDK2; outline: as §3
[20] = biological target: MAP kinase p38 (Homo sapiens, UniProt O15264+Q15759+Q16539+P53778); experiment: Inhibition of p38; type: protein assay; outline: as §3
[21] = biological target: Protein kinase C (PKC); experiment: Inhibition of PKC; set-up: species or system Homo sapiens; outline: as §2
[22] = Antitumor activity against human GEO cells xenografted in athymic mouse at 120 mg/kg, sc QD after 10 days

Sequence of Receptor tyrosine-protein kinase erbB-2 (P04626 whole entry): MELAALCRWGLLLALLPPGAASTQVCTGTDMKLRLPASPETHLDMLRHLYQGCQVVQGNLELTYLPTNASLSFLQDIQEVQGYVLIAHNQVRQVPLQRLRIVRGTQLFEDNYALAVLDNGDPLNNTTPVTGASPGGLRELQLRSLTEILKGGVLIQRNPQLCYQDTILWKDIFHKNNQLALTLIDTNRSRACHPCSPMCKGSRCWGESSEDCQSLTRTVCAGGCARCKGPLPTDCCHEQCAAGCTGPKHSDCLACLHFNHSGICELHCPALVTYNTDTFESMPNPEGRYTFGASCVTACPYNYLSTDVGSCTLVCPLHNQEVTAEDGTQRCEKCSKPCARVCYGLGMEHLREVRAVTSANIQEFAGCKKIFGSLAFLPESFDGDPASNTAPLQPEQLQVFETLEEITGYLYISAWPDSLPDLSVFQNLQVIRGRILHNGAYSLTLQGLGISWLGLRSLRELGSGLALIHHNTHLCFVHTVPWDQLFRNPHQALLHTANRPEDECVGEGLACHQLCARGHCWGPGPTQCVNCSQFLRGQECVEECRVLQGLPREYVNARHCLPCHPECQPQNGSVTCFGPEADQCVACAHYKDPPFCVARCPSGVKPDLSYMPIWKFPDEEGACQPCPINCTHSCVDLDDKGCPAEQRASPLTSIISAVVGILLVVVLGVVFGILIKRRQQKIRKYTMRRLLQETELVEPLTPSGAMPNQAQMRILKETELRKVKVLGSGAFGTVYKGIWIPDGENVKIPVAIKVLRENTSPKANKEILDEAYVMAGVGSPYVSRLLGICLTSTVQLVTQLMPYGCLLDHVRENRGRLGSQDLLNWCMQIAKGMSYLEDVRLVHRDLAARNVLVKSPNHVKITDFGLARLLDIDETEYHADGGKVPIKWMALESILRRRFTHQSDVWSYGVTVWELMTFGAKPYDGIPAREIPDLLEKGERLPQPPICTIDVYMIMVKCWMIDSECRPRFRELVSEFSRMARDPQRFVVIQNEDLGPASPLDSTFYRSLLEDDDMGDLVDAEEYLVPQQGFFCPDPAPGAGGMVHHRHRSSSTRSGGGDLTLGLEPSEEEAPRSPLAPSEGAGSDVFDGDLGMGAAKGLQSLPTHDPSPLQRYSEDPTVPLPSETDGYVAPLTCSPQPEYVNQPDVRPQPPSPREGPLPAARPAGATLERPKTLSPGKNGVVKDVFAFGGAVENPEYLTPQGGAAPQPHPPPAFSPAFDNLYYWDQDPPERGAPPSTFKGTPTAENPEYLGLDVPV
Sequence of Epidermal growth factor receptor (P00533 whole entry): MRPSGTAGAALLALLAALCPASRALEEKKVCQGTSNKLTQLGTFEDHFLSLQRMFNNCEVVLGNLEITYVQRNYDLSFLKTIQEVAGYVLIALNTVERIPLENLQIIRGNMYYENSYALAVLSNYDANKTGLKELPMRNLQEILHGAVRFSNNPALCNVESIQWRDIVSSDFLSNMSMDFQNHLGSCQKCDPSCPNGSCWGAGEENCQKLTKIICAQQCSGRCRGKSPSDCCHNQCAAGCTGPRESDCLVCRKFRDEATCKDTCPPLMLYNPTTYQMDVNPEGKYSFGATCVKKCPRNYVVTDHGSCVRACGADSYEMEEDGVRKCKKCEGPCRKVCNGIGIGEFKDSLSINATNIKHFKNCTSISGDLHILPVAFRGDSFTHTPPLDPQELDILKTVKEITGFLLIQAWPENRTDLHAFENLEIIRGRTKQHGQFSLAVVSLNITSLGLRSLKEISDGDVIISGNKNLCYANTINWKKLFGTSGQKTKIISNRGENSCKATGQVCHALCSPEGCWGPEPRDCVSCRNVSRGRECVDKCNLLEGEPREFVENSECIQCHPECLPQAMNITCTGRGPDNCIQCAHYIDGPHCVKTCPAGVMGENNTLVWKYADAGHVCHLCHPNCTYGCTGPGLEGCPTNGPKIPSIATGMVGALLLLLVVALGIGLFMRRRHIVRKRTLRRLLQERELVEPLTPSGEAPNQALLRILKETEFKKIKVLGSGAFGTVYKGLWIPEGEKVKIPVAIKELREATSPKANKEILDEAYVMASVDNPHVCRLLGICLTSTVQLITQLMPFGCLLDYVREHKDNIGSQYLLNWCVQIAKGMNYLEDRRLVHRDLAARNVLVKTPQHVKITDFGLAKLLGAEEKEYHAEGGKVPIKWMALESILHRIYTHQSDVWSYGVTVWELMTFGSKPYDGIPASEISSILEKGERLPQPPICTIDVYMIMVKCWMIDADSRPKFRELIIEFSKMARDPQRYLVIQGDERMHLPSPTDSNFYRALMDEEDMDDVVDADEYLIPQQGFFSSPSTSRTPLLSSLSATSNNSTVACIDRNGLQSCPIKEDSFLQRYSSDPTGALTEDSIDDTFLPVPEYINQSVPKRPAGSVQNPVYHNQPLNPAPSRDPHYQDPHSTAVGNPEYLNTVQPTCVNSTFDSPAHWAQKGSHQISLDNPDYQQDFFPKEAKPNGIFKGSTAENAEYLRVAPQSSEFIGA
Sequence of Tyrosine-protein kinase Lck (P06239 whole entry): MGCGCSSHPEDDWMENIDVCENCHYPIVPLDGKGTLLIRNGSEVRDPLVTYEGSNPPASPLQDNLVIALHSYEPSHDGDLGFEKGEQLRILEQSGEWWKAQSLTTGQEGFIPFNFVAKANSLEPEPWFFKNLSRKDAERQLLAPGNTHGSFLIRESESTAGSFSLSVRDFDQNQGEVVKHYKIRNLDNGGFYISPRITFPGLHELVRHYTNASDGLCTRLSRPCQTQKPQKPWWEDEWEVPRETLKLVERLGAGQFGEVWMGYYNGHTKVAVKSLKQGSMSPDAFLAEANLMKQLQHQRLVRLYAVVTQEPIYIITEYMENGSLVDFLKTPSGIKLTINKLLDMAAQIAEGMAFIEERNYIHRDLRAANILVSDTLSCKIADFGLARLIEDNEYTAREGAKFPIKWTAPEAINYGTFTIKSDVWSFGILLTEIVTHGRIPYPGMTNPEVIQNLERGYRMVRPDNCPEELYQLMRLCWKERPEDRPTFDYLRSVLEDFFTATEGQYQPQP
Sequence of Hepatocyte growth factor receptor (P08581 whole entry): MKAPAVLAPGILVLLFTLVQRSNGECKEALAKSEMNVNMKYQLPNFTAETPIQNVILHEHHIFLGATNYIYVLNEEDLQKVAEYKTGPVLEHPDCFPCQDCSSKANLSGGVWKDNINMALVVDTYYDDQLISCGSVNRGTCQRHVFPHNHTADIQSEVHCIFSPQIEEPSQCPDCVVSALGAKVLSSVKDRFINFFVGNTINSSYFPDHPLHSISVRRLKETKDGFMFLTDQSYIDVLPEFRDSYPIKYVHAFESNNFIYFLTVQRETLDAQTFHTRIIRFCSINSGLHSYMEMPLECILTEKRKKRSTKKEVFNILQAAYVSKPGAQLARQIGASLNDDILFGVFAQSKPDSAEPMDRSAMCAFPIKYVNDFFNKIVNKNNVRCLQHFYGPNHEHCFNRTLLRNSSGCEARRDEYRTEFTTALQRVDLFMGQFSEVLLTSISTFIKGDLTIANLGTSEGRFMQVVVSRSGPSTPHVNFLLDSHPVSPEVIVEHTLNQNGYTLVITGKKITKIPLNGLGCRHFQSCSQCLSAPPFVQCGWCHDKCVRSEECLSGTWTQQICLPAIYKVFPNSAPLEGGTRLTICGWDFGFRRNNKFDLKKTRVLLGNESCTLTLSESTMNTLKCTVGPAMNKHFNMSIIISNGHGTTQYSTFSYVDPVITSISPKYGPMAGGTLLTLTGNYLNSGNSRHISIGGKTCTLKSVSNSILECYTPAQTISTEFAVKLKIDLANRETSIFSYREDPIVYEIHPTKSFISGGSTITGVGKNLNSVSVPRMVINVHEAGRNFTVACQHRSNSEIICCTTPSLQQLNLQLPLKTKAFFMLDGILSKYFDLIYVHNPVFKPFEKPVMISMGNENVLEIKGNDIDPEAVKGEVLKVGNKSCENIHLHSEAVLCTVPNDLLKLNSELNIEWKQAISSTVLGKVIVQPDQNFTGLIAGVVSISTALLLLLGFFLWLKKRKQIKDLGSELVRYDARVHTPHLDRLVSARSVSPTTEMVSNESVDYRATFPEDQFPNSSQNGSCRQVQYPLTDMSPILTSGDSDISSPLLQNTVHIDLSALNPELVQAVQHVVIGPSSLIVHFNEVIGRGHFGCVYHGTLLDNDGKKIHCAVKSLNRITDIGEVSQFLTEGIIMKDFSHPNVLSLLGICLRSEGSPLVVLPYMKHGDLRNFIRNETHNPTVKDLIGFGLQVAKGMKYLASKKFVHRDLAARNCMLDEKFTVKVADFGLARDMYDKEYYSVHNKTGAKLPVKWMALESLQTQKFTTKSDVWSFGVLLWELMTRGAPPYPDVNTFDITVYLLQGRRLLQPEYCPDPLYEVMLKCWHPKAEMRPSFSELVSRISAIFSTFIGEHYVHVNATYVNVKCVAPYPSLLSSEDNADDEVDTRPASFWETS

SMILES	pIC50 [1]	pIC50 [2]	pIC50 [3]	pIC50 [4]	pIC50 [5]	AUC(0-t) at 4 h [7] [µM·h]	concentration at 4 h [8] [µM]	further results
NC1CCN(Cc2ccn3ncnc(Nc4ccc(OCc5cccc(F)c5)c(Cl)c4)c23)CC1	7.49	7.42	7.08					
Cc1cncc(COc2ccc(Nc3ncnn4ccc(CN5CCC(N)CC5)c34)cc2Cl)c1	7.22		6.74	5.46	5.46	7.8	1.8	metabolic rate [6]: 0 nmol/min/mg
Fc1cccc(Cn2ncc3cc(Nc4ncnn5ccc(CNC6CCNCC6)c45)ccc32)c1	7.12	6.96	5.94	5.30	5.30			
Fc1cccc(Cn2ncc3cc(Nc4ncnn5ccc(CN6CCCNCC6)c45)ccc32)c1			6.96	5.44	5.44			inhibition in vivo at 135 mg/kg ([9]; dose 135 mg/kg): 78%; minimal effective dose ([9]; read-out: MED): 90 mg/kg; inhibition in vivo at 180 mg/kg [10]: 121%; minimal effective dose at 180 mg/kg [10]: 90 mg/kg
NC1CCN(Cc2ccn3ncnc(Nc4ccc5c(cnn5Cc5cccnc5)c4)c23)CC1	7.47	6.72	7.07	< 5.30	< 5.30	22	4.5	metabolic rate [6]: 0.01 nmol/min/mg
OCCNC1CCN(Cc2ccn3ncnc(Nc4ccc5c(cnn5Cc5cccc(F)c5)c4)c23)CC1	7.51		7.14	5.27	5.27			
NC1CCN(Cc2ccn3ncnc(Nc4ccc(OCc5cnccn5)c(Cl)c4)c23)CC1	7.59	7.49	7.14	5.46	5.46	21	6.3	metabolic rate [6]: 0.12 nmol/min/mg; Activity [11]: inactive; inhibition in vivo at 180 mg/kg [10]: 63%; minimal effective dose at 180 mg/kg [10]: 180 mg/kg
NC1CCN(Cc2ccn3ncnc(Nc4ccc5c(cnn5Cc5ccccn5)c4)c23)CC1	7.46	7.33	6.92	< 5.00	< 5.00	3.6	1.6	metabolic rate [6]: 0.01 nmol/min/mg
Fc1cccc(COc2ccc(Nc3ncnn4ccc(CN5CCCNCC5)c34)cc2Cl)c1	7.39	7.32	6.22					
COc1cn2ncnc(Nc3ccc4c(cnn4Cc4cccc(F)c4)c3)c2c1CN1CCCNCC1	6.77	6.72	5.43					
NCC1CCN(Cc2ccn3ncnc(Nc4ccc5c(cnn5Cc5cccc(F)c5)c4)c23)CC1	7.42	7.46	6.85	5.54	5.54			
N[C@@H]1CCN(Cc2ccn3ncnc(Nc4ccc5c(cnn5Cc5cccc(F)c5)c4)c23)C1	7.15	7.22	6.08	5.41	5.41			
N[C@H]1CCN(Cc2ccn3ncnc(Nc4ccc5c(cnn5Cc5cccc(F)c5)c4)c23)C1	7.28	7.30	6.09	5.19	5.19			
COc1cn2ncnc(Nc3ccc4c(cnn4Cc4cccc(F)c4)c3)c2c1CN1CCC(N)CC1	7.37	7.40	6.37					
CS(=O)(=O)CCNC1CCN(Cc2ccn3ncnc(Nc4ccc5c(cnn5Cc5cccc(F)c5)c4)c23)CC1	6.72	6.70	6.15					
CN(C)C1CCN(Cc2ccn3ncnc(Nc4ccc5c(cnn5Cc5cccc(F)c5)c4)c23)CC1	6.96	7.00	6.35	5.12	5.12			
NC1CCN(Cc2ccn3ncnc(Nc4ccc5c(cnn5Cc5ccncc5)c4)c23)CC1	6.72	6.28	6.33	< 5.30	< 5.30			
NC1CCN(Cc2ccn3ncnc(Nc4ccc(OCc5ccccn5)c(Cl)c4)c23)CC1	7.66	7.44	7.24	5.70	5.70	13	3.7	metabolic rate [6]: 0.04 nmol/min/mg; inhibition in vivo at 240 mg/kg ([12]; dose 240 mg/kg): 110%; minimal effective dose ([12]; read-out: MED): 120 mg/kg
Fc1cccc(Cn2ncc3cc(Nc4ncnn5ccc(COC[C@@H]6CNCCO6)c45)ccc32)c1				5.06				pIC50 [13]: < 4.30
Cc1cncc(Cn2ncc3cc(Nc4ncnn5ccc(CN6CCC(N)CC6)c45)ccc32)c1	7.89	7.72	7.44	< 5.30	< 5.30	9.9	1.3	metabolic rate [6]: 0.06 nmol/min/mg; Activity [11]: inactive; inhibition in vivo at 180 mg/kg [10]: 89%; minimal effective dose at 180 mg/kg [10]: 120 mg/kg
CC1(N)CCN(Cc2ccn3ncnc(Nc4ccc5c(cnn5Cc5cccc(F)c5)c4)c23)CC1	7.37	7.30	7.15	5.21				pIC50 [14]: 5.21
NC1CCN(Cc2ccn3ncnc(Nc4ccc(OCc5cccc[n+]5[O-])c(Cl)c4)c23)CC1	7.74	7.15	6.96	< 5.30	< 5.30	15	3.9	metabolic rate [6]: 0 nmol/min/mg; Activity [11]: inactive
NC1CCN(Cc2ccn3ncnc(Nc4ccc(OCc5cccnc5)c(Cl)c4)c23)CC1	7.44	6.82	6.64	5.57	5.57	30	7.5	
CNC1CCN(Cc2ccn3ncnc(Nc4ccc5c(cnn5Cc5cccc(F)c5)c4)c23)CC1	7.27	7.20	7.11	5.14	5.14			
O=C(CO)NC1CCN(Cc2ccn3ncnc(Nc4ccc5c(cnn5Cc5cccc(F)c5)c4)c23)CC1	6.92	6.96	6.51	5.02	5.02			
CC(=O)NC1CCN(Cc2ccn3ncnc(Nc4ccc5c(cnn5Cc5cccc(F)c5)c4)c23)CC1	6.74	6.42	6.54	< 5.00				pIC50 [14]: < 5.00
NC1CCN(Cc2ccn3ncnc(Nc4ccc5c(cnn5Cc5cccc(F)c5)c4)c23)CC1	7.64	7.46	7.46	5.37		14	2.7	metabolic rate [6]: 0.05 nmol/min/mg; inhibition in vivo at 240 mg/kg [15]: 85%; pIC50 [16]: 5.41; pIC50 [17]: 6.15; pIC50 [18]: 6.32; pIC50 [19]: 5.72; IC50 [20]: > 50000 nM; pIC50 [13]: < 4.30; IC50 [21]: 2200 nM; pIC50 [14]: 5.37; inhibition in vivo at 180 mg/kg [10]: 133%; minimal effective dose at 180 mg/kg [10]: 60 mg/kg; MED [22]: 120 mg/kg

Source: ChEMBL document CHEMBL1140690, “5-((4-Aminopiperidin-1-yl)methyl)pyrrolotriazine dual inhibitors of EGFR and HER2 protein tyrosine kinases” (Bioorg Med Chem Lett, 2007)
